pIC50: −log10 of the molar value. One block for each compound: values may come before it. Activity calls are given as the source filed them. No cut-off for these calls is given here.
Key:
[1] = Inhibition of 20s constitutive proteasome beta 2 subunit trypsin-like activity in rabbit erythrocytes using Boc-LRR-AMC as substrate incubated for 15 mins prior to substrate addition measured after 45 mins by fluorescence assay; type: cell-based, Oryctolagus cuniculus; conditions: for pIC50: read-out: IC50
Method in brief: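 Purified rabbit erythrocyte constitutive 20S fraction, 0.27 nM enzyme, pre-incubated 15 min with or without inhibitor, then Boc-LRR-AMC added. Buffer at pH 7.5. Fluorescence read-out. IC50 is from a plot of percent inhibition against inhibitor concentration, Hill-equation fit.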

Oryctolagus cuniculus [2] = species: Oryctolagus cuniculus; assay: Inhibition of 20s constitutive proteasome beta 5 subunit chymotrypsin-like activity in rabbit erythrocytes using Suc-LLVY-AMC as substrate at 50 uM incubated for 15 mins prior to substrate addition measured after 45 mins by fluorescence assay relative to control; type: cell-based
Method in brief: (§1)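 Purified rabbit erythrocyte constitutive 20S fraction, 0.27 nM enzyme, pre-incubated 15 min with or without inhibitor before substrate addition. Buffer pH 7.5: 20 mM Tris, 1 mM DTT, 10% glycerol, 0.02% (w/v) SDS. Fluorescence read-out. IC50 is from a percent inhibition versus concentration plot, fitted with a Hill-type equation.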

Oryctolagus cuniculus [3] = species: Oryctolagus cuniculus; assay: Inhibition of 20s constitutive proteasome beta 1 subunit caspase-like activity in rabbit erythrocytes using Z-LLE-betaNA as substrate at 50 uM incubated for 15 mins prior to substrate addition measured after 45 mins by fluorescence assay relative to control; type: cell-based; method in brief: as §1
[4] = target: Cathepsin B (Homo sapiens) (UniProt P07858); assay: Inhibition of human cathepsin B using Z-RR-AMC as substrate by fluorescence assay
Method in brief: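 Human cathepsin B fraction, Z-RR-AMC substrate, at 37 °C in 352 mM KH2PO4, 48 mM Na2HPO4, 1 mM EDTA, 1 mM DTT, pH 6. Fluorescence read-out. IC50 is from percent inhibition versus inhibitor concentration.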

Oryctolagus cuniculus [5] = species: Oryctolagus cuniculus; assay: Inhibition of 20s constitutive proteasome beta 1 subunit caspase-like activity in rabbit erythrocytes using Z-LLE-betaNA as substrate at 25 uM incubated for 15 mins prior to substrate addition measured after 45 mins by fluorescence assay relative to control; type: cell-based; method in brief: as §1
[6] = target: T1, Calpain-1 catalytic subunit (Homo sapiens) (UniProt P07384); assay: Inhibition of human calpain-1 using Suc-LLVY-AMC as substrate by fluorescence assay
T1 sequence (whole entry): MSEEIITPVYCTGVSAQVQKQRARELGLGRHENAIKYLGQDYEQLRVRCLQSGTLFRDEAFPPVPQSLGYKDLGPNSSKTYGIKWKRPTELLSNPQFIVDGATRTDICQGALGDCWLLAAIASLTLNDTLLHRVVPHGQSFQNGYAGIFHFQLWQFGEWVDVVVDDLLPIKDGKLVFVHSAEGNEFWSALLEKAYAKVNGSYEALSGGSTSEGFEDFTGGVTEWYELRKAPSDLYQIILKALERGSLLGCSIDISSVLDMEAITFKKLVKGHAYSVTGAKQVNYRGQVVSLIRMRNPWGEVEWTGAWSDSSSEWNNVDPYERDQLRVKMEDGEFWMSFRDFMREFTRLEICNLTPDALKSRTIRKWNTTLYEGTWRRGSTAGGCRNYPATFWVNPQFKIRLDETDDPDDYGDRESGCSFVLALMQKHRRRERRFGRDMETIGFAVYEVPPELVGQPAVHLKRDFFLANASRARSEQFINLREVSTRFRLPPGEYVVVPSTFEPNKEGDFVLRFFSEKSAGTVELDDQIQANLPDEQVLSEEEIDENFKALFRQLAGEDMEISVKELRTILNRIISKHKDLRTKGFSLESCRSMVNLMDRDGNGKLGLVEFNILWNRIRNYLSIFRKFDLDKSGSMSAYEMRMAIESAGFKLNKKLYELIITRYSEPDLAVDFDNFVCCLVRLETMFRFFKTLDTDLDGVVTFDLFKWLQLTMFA
Method in brief: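 Human calpain I fraction, Suc-LLVY-AMC substrate, at 25 °C in 50 mM Tris, 10 mM DTT with CaCl2, pH 7.2. Fluorescence read-out. IC50 is from percent inhibition versus inhibitor concentration.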

[7] = Inhibition of 20s constitutive proteasome beta 5 subunit chymotrypsin-like activity in rabbit erythrocytes using Suc-LLVY-AMC as substrate incubated for 15 mins prior to substrate addition measured after 45 mins by fluorescence assay; type: cell-based, Oryctolagus cuniculus; method in brief: as §1
[8] = target: T2, Proteasome Macropain subunit MB1 (Homo sapiens) (UniProt P28074); assay: Inhibition of 20s immunoproteasome beta 5 subunit chymotrypsin-like activity in human blood monocytes using Suc-LLVY-AMC as substrate at 100 uM preincubated for 2 mins followed by substrate addition by fluorescence assay; type: cell-based
T2 sequence (whole entry): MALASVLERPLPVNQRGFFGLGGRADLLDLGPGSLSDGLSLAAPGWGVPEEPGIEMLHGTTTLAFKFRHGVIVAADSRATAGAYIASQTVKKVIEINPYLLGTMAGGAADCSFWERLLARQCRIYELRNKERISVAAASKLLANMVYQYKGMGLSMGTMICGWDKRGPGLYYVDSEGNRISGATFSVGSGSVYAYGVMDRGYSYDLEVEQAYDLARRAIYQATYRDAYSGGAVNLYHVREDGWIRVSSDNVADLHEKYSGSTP
Method in brief: (§2)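 Purified immunoproteasome 20S fraction, run like the constitutive assay but with a 2-min pre-incubation with inhibitor before adding the respective substrate. Fluorescence read-out. IC50 is from percent inhibition versus concentration, fitted with a Hill-number equation.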

[9] = target: T3, Proteasome component C5 (Homo sapiens) (UniProt P20618); assay: Inhibition of 20s immunoproteasome beta 1 subunit caspase-like activity in human blood monocytes using Z-LLE-betaNA as substrate at 100 uM preincubated for 2 mins followed by substrate addition by fluorescence assay; type: cell-based; method in brief: as §2
T3 sequence (whole entry): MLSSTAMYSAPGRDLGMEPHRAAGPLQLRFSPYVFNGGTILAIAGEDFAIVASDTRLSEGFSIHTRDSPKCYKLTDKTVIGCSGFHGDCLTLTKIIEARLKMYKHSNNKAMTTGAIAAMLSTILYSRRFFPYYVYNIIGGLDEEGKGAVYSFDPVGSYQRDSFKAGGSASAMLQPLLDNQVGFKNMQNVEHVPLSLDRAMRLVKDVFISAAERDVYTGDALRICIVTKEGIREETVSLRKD

[10] = target: Proteasome Macropain subunit (Homo sapiens) (UniProt P49721); assay: Inhibition of 20s immunoproteasome beta 2 subunit trypsin-like activity in human blood monocytes using Boc-LRR-AMC as substrate at 100 to 2000 nM preincubated for 2 mins followed by substrate addition by fluorescence assay; type: cell-based; method in brief: as §2
HeLa = assay: Cytotoxicity against human HeLa cells assessed as decrease cell attachment after 18 to 72 hrs by XTT assay; type: cell-based
Method in brief: (§3)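 HeLa cells seeded and handled as for the in-cell proteasome assay, then exposed to inhibitor for 18 or 72 h. Viability read as XTT reduction to formazan by mitochondrial dehydrogenases: 3 h with 1 mg/mL XTT, absorbance at 485 nm.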

[11] = target: T2, Proteasome Macropain subunit MB1 (Homo sapiens); assay: Inhibition of 20s immunoproteasome beta 5 subunit chymotrypsin-like activity in human blood monocytes using Suc-LLVY-AMC as substrate at 100 to 2000 nM preincubated for 2 mins followed by substrate addition by fluorescence assay; type: cell-based; method in brief: as §2
[12] = test system: mitochondrial dehydrogenase activity (cytotoxicity readout); assay: Cytotoxicity against human HeLa cells assessed as inhibition of mitochondrial dehydrogenase activity at 50 uM after 18 to 72 hrs by XTT assay relative to control; type: cell-based; conditions: read-out: INH; method in brief: as §3

Chain of Proteasome Macropain subunit (Homo sapiens) (P49721 whole entry): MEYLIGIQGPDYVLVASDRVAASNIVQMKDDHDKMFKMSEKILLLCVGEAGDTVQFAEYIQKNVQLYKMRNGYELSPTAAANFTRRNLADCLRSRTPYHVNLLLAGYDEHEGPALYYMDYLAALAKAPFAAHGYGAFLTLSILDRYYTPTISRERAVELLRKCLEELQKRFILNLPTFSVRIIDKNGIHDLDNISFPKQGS

- pIC50 [1]: 4.71
- inhibition (Oryctolagus cuniculus [3]): 25%
Structure (SMILES): CCN(CC)CC(O)Cn1cnc2sc(-c3ccccc3)cc2c1=O (configuration not stated)
- inhibition (Oryctolagus cuniculus [2]): 36%

- inhibition [4]: inactive
- inhibition (Oryctolagus cuniculus [5]): inactive
- inhibition [6]: inactive
- IC50 [1]: Not Active
- IC50 [7]: Not Active
Structure (SMILES): CC1(C)OC(=O)c2c1ccnc2Nc1ccc(S(N)(=O)=O)cc1

- inhibition [8]: inactive
- inhibition [9]: inactive
- pIC50 [1]: 5.00
Structure (SMILES): O=c1c2cc(-c3ccccc3)sc2ncn1CCc1ccc(Cl)cc1

- inhibition [10]: inactive
- inhibition [4]: inactive
- inhibition [11]: inactive
- inhibition [6]: inactive
Structure (SMILES): CC1(C)OC(=O)c2c1ccnc2NCc1ccccc1
- Activity (HeLa): Toxic
- cytotoxicity at 50 µM [12]: 35%
